{
  "source": "ChEMBL document CHEMBL1132168",
  "about": "“Cycloalkanecarboxylic esters derived from lysergol, dihydrolysergol-I, and elymoclavine as partial agonists and antagonists at rat 5-HT2A receptors: pharmacological evidence that the indolo[4,3-fg]quinoline system of the ergolines is responsible for high 5-HT2A receptor affinity” (J Med Chem, 1999)",
  "key": {"[1]": {"biological_target": "T1, 5-hydroxytryptamine receptor 2A (Rattus norvegicus, UniProt P14842)", "T1 sequence (P14842 whole entry)": "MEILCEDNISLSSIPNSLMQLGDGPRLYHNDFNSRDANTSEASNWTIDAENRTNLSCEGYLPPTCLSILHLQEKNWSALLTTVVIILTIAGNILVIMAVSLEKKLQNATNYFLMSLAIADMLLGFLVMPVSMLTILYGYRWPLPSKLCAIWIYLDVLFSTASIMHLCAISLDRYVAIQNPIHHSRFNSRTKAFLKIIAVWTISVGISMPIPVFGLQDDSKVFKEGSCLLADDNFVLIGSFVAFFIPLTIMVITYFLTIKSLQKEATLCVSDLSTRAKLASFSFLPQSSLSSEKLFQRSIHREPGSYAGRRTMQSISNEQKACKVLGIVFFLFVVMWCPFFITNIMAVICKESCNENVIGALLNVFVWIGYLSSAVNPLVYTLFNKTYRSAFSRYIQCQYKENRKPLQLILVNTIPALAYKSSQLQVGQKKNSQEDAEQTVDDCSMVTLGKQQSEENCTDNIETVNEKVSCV", "assay": "Effectiveness of compound in blocking 5-hydroxytryptamine 2A receptor-mediated contractions of rat tail artery", "format": "functional, tissue-based", "conditions": "read-out: pA2 (converted)", "summary_of_the_method": "(§1)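 Endothelium-denuded rat ventral caudal artery segments (4–5 mm), isometric, resting force 5 mN. Segments were primed once with 5-HT 1 μM during 120 min equilibration. Prazosin 30 nM and cocaine 6 μM were present throughout. Two cumulative 5-HT curves were run 60 min apart, the second after 30–60 min with antagonist. pKP by Marano–Kaumann; pA2 by Schild or as apparent pA2. Mean ± SEM, n segments, ≥2 animals.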"}, "[2]": {"assay": "Specificity towards 5-HT2A receptor to that of alpha-1 adrenoceptor.", "format": "functional"}, "[3]": {"biological_target": "T2, Adrenergic receptor alpha-1 (Rattus norvegicus, UniProt P15823+P23944+P43140)", "T2 sequence (P15823 whole entry)": "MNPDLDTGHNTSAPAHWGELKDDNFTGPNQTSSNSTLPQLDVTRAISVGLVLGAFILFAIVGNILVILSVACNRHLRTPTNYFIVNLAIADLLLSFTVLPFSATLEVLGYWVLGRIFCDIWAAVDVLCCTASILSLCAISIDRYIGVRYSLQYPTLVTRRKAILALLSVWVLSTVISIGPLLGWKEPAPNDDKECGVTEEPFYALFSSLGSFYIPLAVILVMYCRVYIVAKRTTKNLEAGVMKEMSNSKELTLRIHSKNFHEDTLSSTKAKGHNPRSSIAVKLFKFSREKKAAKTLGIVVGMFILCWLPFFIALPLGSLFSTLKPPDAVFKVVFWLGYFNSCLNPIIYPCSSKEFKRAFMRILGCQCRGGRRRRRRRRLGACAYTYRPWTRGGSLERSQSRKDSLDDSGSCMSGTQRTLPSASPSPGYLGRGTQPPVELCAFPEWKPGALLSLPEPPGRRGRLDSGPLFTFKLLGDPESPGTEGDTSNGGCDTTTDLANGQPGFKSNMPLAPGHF", "T2 sequence (P23944 whole entry)": "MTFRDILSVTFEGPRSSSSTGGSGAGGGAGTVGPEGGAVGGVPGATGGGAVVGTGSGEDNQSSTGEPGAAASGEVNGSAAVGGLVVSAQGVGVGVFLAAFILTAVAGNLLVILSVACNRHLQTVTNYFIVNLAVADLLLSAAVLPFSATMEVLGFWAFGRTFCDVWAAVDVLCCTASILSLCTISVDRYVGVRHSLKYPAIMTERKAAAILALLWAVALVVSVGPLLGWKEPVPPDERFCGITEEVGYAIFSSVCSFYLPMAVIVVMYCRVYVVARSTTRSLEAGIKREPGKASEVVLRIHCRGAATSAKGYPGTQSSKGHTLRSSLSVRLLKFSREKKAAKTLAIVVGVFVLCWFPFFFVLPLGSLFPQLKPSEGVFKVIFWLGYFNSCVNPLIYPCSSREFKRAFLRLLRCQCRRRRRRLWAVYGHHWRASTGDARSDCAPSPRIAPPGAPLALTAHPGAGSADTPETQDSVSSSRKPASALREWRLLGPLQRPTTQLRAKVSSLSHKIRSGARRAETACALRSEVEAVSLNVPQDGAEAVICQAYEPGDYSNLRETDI", "T2 sequence (P43140 whole entry)": "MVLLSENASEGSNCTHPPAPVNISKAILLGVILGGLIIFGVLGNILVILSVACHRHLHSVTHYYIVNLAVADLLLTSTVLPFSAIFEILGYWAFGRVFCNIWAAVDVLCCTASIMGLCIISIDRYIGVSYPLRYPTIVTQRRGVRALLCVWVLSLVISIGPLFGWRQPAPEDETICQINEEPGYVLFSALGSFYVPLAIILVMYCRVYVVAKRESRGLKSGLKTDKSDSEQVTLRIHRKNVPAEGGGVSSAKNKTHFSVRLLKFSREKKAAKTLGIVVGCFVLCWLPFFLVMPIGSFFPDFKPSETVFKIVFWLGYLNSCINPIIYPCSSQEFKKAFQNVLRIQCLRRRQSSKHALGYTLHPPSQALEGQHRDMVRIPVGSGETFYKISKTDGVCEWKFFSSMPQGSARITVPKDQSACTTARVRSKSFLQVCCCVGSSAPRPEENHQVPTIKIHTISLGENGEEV", "assay": "Ability to block alpha-1 adrenergic receptor-mediated contractions of rat aorta.", "format": "functional", "summary_of_the_method": "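Endothelium-denuded rat thoracic aorta rings (4–6 mm) in modified Krebs-Henseleit, 37 °C, 95% O2/5% CO2, with (R,S)-propranolol 1 μM. Resting force 20 mN. During 140 min equilibration, rings were stimulated twice with (R)-phenylephrine 100 nM. Two cumulative phenylephrine contraction curves were run, without and then with antagonist added 30 min before.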"}, "[4]": {"biological_target": "5-hydroxytryptamine receptor 2A (Rattus norvegicus) (UniProt P14842)", "sequence (P14842 whole entry)": "as the sequence (P14842 whole entry) above", "assay": "Intrinsic activity towards 5-HT2A receptor of rat tail artery", "format": "functional, tissue-based", "summary_of_the_method": "(§2)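 Endothelium-denuded rat caudal artery segments, resting force 5 mN, with prazosin 30 nM and cocaine 6 μM present. Two cumulative curves were run on each segment 60 min apart: first 5-HT, then the test agonist. pKP was taken from a Kenakin plot of equieffective 5-HT and agonist concentrations. Mean ± SEM from n segments, ≥2 animals.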"}, "[5]": {"biological_target": "5-hydroxytryptamine receptor 2A (Rattus norvegicus) (UniProt P14842)", "assay": "Relative potency towards 5-HT2A receptor of rat tail artery", "format": "functional, tissue-based", "summary_of_the_method": "as §2"}, "[6]": {"biological_target": "T1, 5-hydroxytryptamine receptor 2A", "assay": "Partial agonism at 5-HT2A receptor was evaluated in presence of ketanserin (3-10 nM) in isolated rat tail artery", "format": "functional, tissue-based", "conditions": "read-out: pA2 (converted)", "summary_of_the_method": "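Rat caudal artery, endothelium removed, with prazosin 30 nM and cocaine 6 μM present. A 5-HT curve was followed after 60 min by a cumulative agonist curve, with ketanserin 3 nM added 30 min beforehand. The rightward shift was compared with that in control segments run without ketanserin.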"}, "[7]": {"biological_target": "5-hydroxytryptamine receptor 2A (Rattus norvegicus) (UniProt P14842)", "assay": "Effectiveness in blocking 5-HT2A receptor-mediated contractions of rat tail artery", "format": "functional, tissue-based", "summary_of_the_method": "as §1"}, "[8]": {"biological_target": "5-hydroxytryptamine receptor 2A (Rattus norvegicus) (UniProt P14842)", "conditions": "Tail"}, "[9]": {"biological_target": "T1, 5-hydroxytryptamine receptor 2A", "assay": "Blocking 5-HT2A receptor-mediated contractions of rat tail artery", "format": "functional, tissue-based", "conditions": "read-out: pA2 (converted)", "summary_of_the_method": "as §1"}, "[10]": {"biological_target": "5-hydroxytryptamine receptor 1B (Homo sapiens, UniProt P28222)", "sequence (P28222 whole entry)": "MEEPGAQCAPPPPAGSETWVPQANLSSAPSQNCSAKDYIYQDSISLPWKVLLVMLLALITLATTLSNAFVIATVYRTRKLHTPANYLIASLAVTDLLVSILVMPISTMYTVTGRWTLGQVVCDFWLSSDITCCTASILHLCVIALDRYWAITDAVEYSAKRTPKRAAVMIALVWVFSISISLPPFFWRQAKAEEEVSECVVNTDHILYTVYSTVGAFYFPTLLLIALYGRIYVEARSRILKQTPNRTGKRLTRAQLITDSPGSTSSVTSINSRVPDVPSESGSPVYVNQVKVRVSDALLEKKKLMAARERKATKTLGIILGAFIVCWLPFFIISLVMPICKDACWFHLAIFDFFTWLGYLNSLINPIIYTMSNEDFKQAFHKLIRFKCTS", "assay": "Affinity of compound towards 5-hydroxytryptamine 1B receptor in isolated guinea-pig iliac artery", "format": "functional, tissue-based, Cavia porcellus", "conditions": "target entry is the homologue from another species; read-out: pA2 (converted)", "summary_of_the_method": "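Iliac artery segments (1–2 mm), resting force 5 mN. Krebs-Henseleit contained ketanserin 1 μM, mepyramine 0.3 μM, cimetidine 30 μM and cocaine 30 μM. […] Two 5-HT curves were run 80 min apart, the second after 45 min with compound.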"}, "[11]": {"assay": "Specificity of compound towards 5-HT2A receptor to that of 5-HT1B receptor", "format": "functional"}},
  "note": "Several values for one entry are separate records, joined by “and”; a condition that tells them apart may be missing. Equal values may be shown once.",
  "data": [
    {"smiles": "CC(C)n1cc2c3c(cccc31)C1=C[C@@H](COC(=O)C3CCCCCC3)CN(C)[C@@H]1C2.O=C(O)/C=C\\C(=O)O", "values": [
      {"measurement": "Kb", "setting": "[1]", "value": 17.8, "unit": "nM"},
      {"measurement": "Specificity", "setting": "[2]", "value": 661},
      {"measurement": "pA2", "setting": "[3]", "value": 4.93}
    ]},
    {"smiles": "CC(C)n1cc2c3c(cccc31)[C@H]1C[C@@H](COC(=O)C3CC3)CN(C)[C@@H]1C2.O=C(O)/C=C\\C(=O)O", "values": [
      {"measurement": "Kb", "setting": "[1]", "value": 6.03, "unit": "nM"},
      {"measurement": "Specificity", "setting": "[2]", "value": 468},
      {"measurement": "pA2", "setting": "[3]", "value": 5.55}
    ]},
    {"smiles": "CN1C[C@H](COC(=O)C2CCCCC2)C=C2c3cccc4[nH]cc(c34)C[C@H]21.O=C(O)/C=C\\C(=O)O", "values": [
      {"measurement": "Intrinsic activity", "setting": "[4]", "value": 0.18},
      {"measurement": "Relative potency", "setting": "[5]", "value": 49, "unit": "%"},
      {"measurement": "Kb", "setting": "[6]", "value": 0.661, "unit": "nM"},
      {"measurement": "pKp", "setting": "[7]", "value": 6.92},
      {"measurement": "Specificity", "setting": "[2]", "value": 68},
      {"measurement": "pA2", "setting": "[3]", "value": 5.05},
      {"measurement": "pKp", "setting": "[8]", "value": 6.88}
    ]},
    {"smiles": "CC(C)n1cc2c3c(cccc31)[C@H]1C[C@@H](CO)CN(C)[C@@H]1C2.O=C(O)/C=C\\C(=O)O", "values": [
      {"measurement": "Kb", "setting": "[9]", "value": 3.16, "unit": "nM"},
      {"measurement": "Kb", "setting": "[10]", "value": 1860, "unit": "nM"},
      {"measurement": "Specificity", "setting": "[2]", "value": 240},
      {"measurement": "pA2", "setting": "[3]", "value": 6.12},
      {"measurement": "Specificity", "setting": "[11]", "value": 589}
    ]},
    {"smiles": "CC(C)n1cc2c3c(cccc31)C1=C[C@@H](CO)CN(C)[C@@H]1C2.O=C(O)/C=C\\C(=O)O", "values": [
      {"measurement": "Kb", "setting": "[9]", "value": 0.708, "unit": "nM"},
      {"measurement": "Kb", "setting": "[10]", "value": 209, "unit": "nM"},
      {"measurement": "Specificity", "setting": "[2]", "value": 1260},
      {"measurement": "pA2", "setting": "[3]", "value": 6.05},
      {"measurement": "Specificity", "setting": "[11]", "value": 295}
    ]},
    {"smiles": "CC(C)n1cc2c3c(cccc31)[C@H]1C=C(CO)CN(C)[C@@H]1C2.O=C(O)/C=C\\C(=O)O", "values": [
      {"measurement": "Kb", "setting": "[9]", "value": 0.724, "unit": "nM"},
      {"measurement": "Kb", "setting": "[10]", "value": 851, "unit": "nM"},
      {"measurement": "Specificity", "setting": "[2]", "value": 2820},
      {"measurement": "pA2", "setting": "[3]", "value": 5.69},
      {"measurement": "Specificity", "setting": "[11]", "value": 1180}
    ]},
    {"smiles": "CN1C[C@H](COC(=O)C2CCCC2)C=C2c3cccc4[nH]cc(c34)C[C@H]21.O=C(O)/C=C\\C(=O)O", "values": [
      {"measurement": "Intrinsic activity", "setting": "[4]", "value": 0.11},
      {"measurement": "Relative potency", "setting": "[5]", "value": 128, "unit": "%"},
      {"measurement": "Kb", "setting": "[6]", "value": 0.741, "unit": "nM"},
      {"measurement": "pKp", "setting": "[7]", "value": "7.4 and 7.27"},
      {"measurement": "Specificity", "setting": "[2]", "value": 120},
      {"measurement": "pA2", "setting": "[3]", "value": 5.32}
    ]}
  ]
}
